{"data": "Measurements gathered from unrelated publications", "target": "Dual specificity tyrosine-phosphorylation-regulated kinase 1B (DYRK1B, Homo sapiens, UniProt Q9Y463)", "effect on": "enzyme activity", "action": "inhibitor", "note": "Protocols differ between the studies behind these lines."}
{"SMILES": "Cc1cnc(NC2CCOCC2)nc1-n1cnc(C(=O)NC(CN)c2cc(F)cc(Cl)c2)c1 (centres unmarked)", "method": "radiometric", "tested at": "1 µM", "remaining activity": "80%"}
{"SMILES": "O=C(Nc1cnn(-c2csc(C(=O)NC3COC3)c2)c1)Nc1ccccc1Cl", "tested at": "5 µM", "remaining activity": "87%"}
{"SMILES": "Nc1ncnc2occ(-c3ccc(NC(=O)Nc4cc(C(F)(F)F)ccc4F)cc3)c12", "tested at": "20 µM", "remaining activity": "80%"}
{"SMILES": "COc1cc(Cl)c(C(=O)N[C@@H](CN[C@H]2CC[C@@H](N)CC2)Cc2ccc(C#N)cc2)cc1-c1ccc(CN[C@H](C)c2ccc(C)cc2)o1", "tested at": "1 µM", "remaining activity": "101%"}
{"SMILES": "O=C(O)c1ccc2c(c1)nc(Nc1ccc(Cl)cc1)c1ccncc12", "method": "radiometric", "tested at": "1 µM", "remaining activity": "65%"}
{"SMILES": "CC(C)(O)[C@H]1CC[C@H](Nc2ccc3ncc(-c4cccc(C(F)(F)F)c4)n3n2)CC1", "tested at": "1 µM", "remaining activity": "15.3%"}
{"SMILES": "O=C(Nc1cnn(-c2csc(C(=O)NC3COC3)c2)c1)Nc1c(F)cccc1Cl", "tested at": "5 µM", "remaining activity": "82.8%"}
{"SMILES": "O=C(O)c1ccc2c(c1)nc(NCCc1ccccc1)c1ccncc12", "method": "radiometric", "tested at": "1 µM", "remaining activity": "114%"}
